Key:
Macaca mulatta = species: Macaca mulatta; test: Binding affinity to rhesus monkey DAT
Outline: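 Monkey striatal tissue; each compound tested 2–5 times. Competition binding used a fixed radioligand concentration against a range of test-drug concentrations.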

[1] = molecular target: Sodium-dependent dopamine transporter (Homo sapiens) (UniProt Q01959); test: Displacement of [3H]WIN 35,428 from human dopamine active transporter
Outline: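 A fixed radioligand concentration was run against a range of test-drug concentrations, and IC50 was read. Racemic compounds. Values are means of two or more independent experiments, each in triplicate.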

Homo sapiens = species: Homo sapiens; test: Selectivity ratio of IC50 for human DAT to IC50 for human SERT

Chain of Sodium-dependent dopamine transporter (Homo sapiens) (Q01959 whole entry): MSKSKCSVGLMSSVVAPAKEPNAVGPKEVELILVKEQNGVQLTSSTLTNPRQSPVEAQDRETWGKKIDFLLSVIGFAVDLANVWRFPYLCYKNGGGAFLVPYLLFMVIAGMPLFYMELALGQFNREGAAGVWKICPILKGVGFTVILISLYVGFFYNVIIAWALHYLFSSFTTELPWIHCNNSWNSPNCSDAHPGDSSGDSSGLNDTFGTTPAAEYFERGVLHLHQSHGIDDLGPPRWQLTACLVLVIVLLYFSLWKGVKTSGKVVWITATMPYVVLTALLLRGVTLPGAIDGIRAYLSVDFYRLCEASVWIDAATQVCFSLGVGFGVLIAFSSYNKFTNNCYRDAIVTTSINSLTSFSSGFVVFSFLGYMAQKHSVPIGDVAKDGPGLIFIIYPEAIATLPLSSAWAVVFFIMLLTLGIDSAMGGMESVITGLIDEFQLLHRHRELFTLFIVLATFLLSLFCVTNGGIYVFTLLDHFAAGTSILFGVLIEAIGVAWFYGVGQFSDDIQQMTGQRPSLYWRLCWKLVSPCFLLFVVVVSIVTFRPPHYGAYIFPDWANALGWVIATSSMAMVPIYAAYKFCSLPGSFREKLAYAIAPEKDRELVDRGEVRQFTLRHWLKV

SMILES	Activity (Macaca mulatta)	inhibition [1]	Ratio IC50 (Homo sapiens)
COC(=O)[C@H]1[C@@H](c2ccc(F)cc2)C[C@@H]2CC[C@H]1N2C	12.9 nM		
COC(=O)[C@@H]1C2CCC(C[C@@H]1c1cc3ccccc3[nH]1)O2 (mixture of isomers)		Dose-dependent effect	0.2
COC(=O)[C@@H]1C2CCC(C[C@@H]1c1ccc(-c3cccn3C)cc1)O2 (mixture of isomers)		Dose-dependent effect	> 2
COC(=O)[C@@H]1C2CCC(C[C@@H]1c1ccc(-c3ccco3)cc1)O2 (mixture of isomers)		Dose-dependent effect	2
COC(=O)[C@@H]1C2CCC(C[C@H]1c1cc3ccccc3s1)O2 (mixture of isomers)		Dose-dependent effect	
COC(=O)[C@@H]1C2CCC(C[C@H]1c1ccc(-c3cccn3C)cc1)O2 (mixture of isomers)		Dose-dependent effect	> 2.5
COC(=O)[C@@H]1C2CCC(C[C@H]1c1ccc(-c3ccco3)cc1)O2 (mixture of isomers)		Dose-dependent effect	4
COC(=O)[C@@H]1C2CCC(C[C@H]1c1ccc(-c3cccs3)cc1)O2 (mixture of isomers)		Dose-dependent effect	10
COC(=O)[C@@H]1C2CCC(C[C@H]1c1ccc(-c3nccs3)cc1)O2 (mixture of isomers)		Dose-dependent effect	> 7
COC(=O)[C@@H]1C2CCC(C[C@H]1c1cccs1)O2 (mixture of isomers)		Dose-dependent effect	1
COC(=O)[C@H]1C2CCC(C[C@@H]1c1cc3ccccc3[nH]1)O2 (mixture of isomers)		Dose-dependent effect	0.4
COC(=O)[C@H]1C2CCC(C[C@@H]1c1cc3ccccc3s1)O2 (mixture of isomers)		Dose-dependent effect	
COC(=O)[C@H]1C2CCC(C[C@@H]1c1cccs1)O2 (mixture of isomers)		Dose-dependent effect	1
COC(=O)[C@H]1C2CCC(C[C@H]1c1cc3ccccc3[nH]1)O2 (mixture of isomers)		Dose-dependent effect	< 0.3
COC(=O)[C@H]1C2CCC(C[C@H]1c1cc3ccccc3o1)O2 (mixture of isomers)		Dose-dependent effect	< 0.04
COC(=O)[C@H]1C2CCC(C[C@H]1c1ccc(-c3ccccc3)o1)O2 (mixture of isomers)		Dose-dependent effect	< 2
COC(=O)[C@H]1C2CCC(C[C@H]1c1cccc(-c3nccs3)c1)O2 (mixture of isomers)		Dose-dependent effect	1
COC(=O)C1=C(c2cc3ccccc3o2)CC2CCC1O2 (racemic)		Dose-dependent effect	< 0.1
COC(=O)C1=C(c2cc3ccccc3s2)CC2CCC1O2 (racemic)		Dose-dependent effect	< 0.004
COC(=O)C1=C(c2ccc(-c3ccccc3)n2C)CC2CCC1O2 (racemic)		Dose-dependent effect	1
COC(=O)C1=C(c2ccc(-c3ccccc3)o2)C[C@@H]2CC[C@H]1O2 (racemic)		Dose-dependent effect	1
COC(=O)C1=C(c2ccc(-c3ccccc3)s2)CC2CCC1O2 (racemic)		Dose-dependent effect	1
COC(=O)C1=C(c2cccc(-c3cccn3C)c2)CC2CCC1O2 (racemic)		Dose-dependent effect	> 14
COC(=O)C1=C(c2ccco2)C[C@@H]2CC[C@H]1O2 (racemic)		Dose-dependent effect	1
COC(=O)C1=C(c2cccs2)C[C@@H]2CC[C@H]1O2 (racemic)		Dose-dependent effect	1
O=C1C2=C(CC3CCC2O3)c2cc3ccccc3n21 (racemic)		Dose-dependent effect	1
